# Screening results: PubChem BioAssay, Johns Hopkins Ion Channel Center
# Compounds with a hit are over-represented: about 2.3% of the library has one in this group of screens.
# TRPC6 act: activators of mouse TRPC6 channel; Q61143; HEK293-TRPC6 membrane potential dye fluorescence; stronger effect = higher value; B-score at 10 µM; 310,000 compounds, 0.13% hits;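 active = B-score of the integrated fluorescence ratio above library mean plus 3 SD, and starting fluorescence ratio within library mean plus 5 SD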;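 note: higher score means more depolarization so channel activation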
# TRPC4 block: TRPC4 (mouse) channel inhibition; Q9QUQ5; AID 2247; B-score at 10 µM; 300,000 compounds, 0.39% hits; HEK293 TRPC4beta/mu-opioid, DAMGO-evoked Fluo4 calcium flux; stronger effect = lower value;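 active = B-score over 3 SD under the library average, no early fluorescence shift, positive overall ratio signal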
#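 Signal: kinetic Fluo4 fluorescence imaging of calcium influx. Material: stable TRPC4beta/mu-opioid receptor HEK293 cells. Probe or stimulus: DAMGO in two steps, submaximal then maximal.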
# TRPC4 agonist: opens the mouse TRPC4 cation channel; HEK293 TRPC4beta/mu-opioid, Fluo4 calcium fluorescence; stronger effect = higher value; B-score at 10 µM; Q9QUQ5; 310,000 compounds, 0.49% hits; AID 2237;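 active = B-score above 5 SD of library B-scores, and initial fluorescence ratio not above library mean plus 5 SD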;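 note: positive B-score marks a calcium rise read as TRPC4 activation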
#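 System – HEK293 cells stably co-expressing mouse TRPC4beta and mu-opioid receptor · Signal – Fluo4 calcium-sensitive dye fluorescence, kinetic, 1 Hz baseline · Benchmarks – buffer (low) and maximal DAMGO (high) · Read-out – B score of integrated fluorescence ratio per well · Incubation – dye loading 45 min room temperature, 110 s kinetic read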
# TRPC6 inh: inhibitors of mouse TRPC6 channel | Q61143 | HEK293-TRPC6, membrane potential dye, ACh-evoked depolarization; stronger effect = lower value | B-score at 10 µM | 310,000 compounds, 1.1% hits;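 active = B-score under library mean minus 3 SD, initial fluorescence not abnormally high, positive integrated signal ratio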;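 note: B-score derived from integrated fluorescence ratio over the kinetic read; more negative B-score means stronger inhibition of depolarization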
# TRPC4 potent: allosterically enhances the mouse TRPC4 cation channel; Q9QUQ5; HEK293 TRPC4beta/mu-opioid, DAMGO EC20, Fluo-4 Ca2+ flux; stronger effect = higher value; B-score at 10 µM; 310,000 compounds, 0.42% hits; AID 2227;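 active = B-score of calcium response area above 5 SD of library B-scores, with initial fluorescence ratio within 5 SD of library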;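 note: B-score of integrated fluorescence ratio over time as area under calcium response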
# TRPC4 sel inh 2: second check of whether TRPC6 inhibitors also affect mouse TRPC4; shares compounds with TRPC6 inh; AID 2776; inhibition, % at 10 µM; HEK293 TRPC4/MOR, membrane potential dye fluorescence; channel activated by saturating DAMGO dose; 920 compounds, 42% hits;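 active = compounds whose fluorescence signal differed from control wells by over 3 SD, either direction, in both duplicate plates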
# TRPC4 spec: selectivity of TRPC6 inhibitors: effect on mouse TRPC4. shares compounds with TRPC6 inh. HEK293 TRPC4/mu-opioid, membrane potential fluorescence. activity change, negative = inhibition, % at 10 µM. 920 compounds, 61% hits. AID 2777;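 active = rise or fall in signal beyond 3 SD of buffer-only wells in both replicate plates, either sign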;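 note: integrated kinetic ratio of fluorescence range over baseline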
# HEK293 MPD ctr 2-1: second counter-screen for TRPC6 inhibitors: parental HEK293 cells; shares compounds with TRPC6 inh; parental HEK293 membrane potential dye fluorescence; maximal acetylcholine challenge after compound addition; signal change vs control, % at 10 µM; 920 compounds, 31% hits; AID 2779;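 active = membrane potential signal moving either way by over 3 SD of the maximum-effect control, in both duplicate plates, meaning non-specific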
# HEK293 MPD ctr-1: counter-screen for TRPC6 inhibitors: effect in parental HEK293 cells. shares compounds with TRPC6 inh. parental HEK293 membrane potential dye fluorescence. membrane potential signal change, % at 10 µM. 920 compounds, 60% hits. AID 2780;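 active = membrane potential signal shifting up or down by more than 3 SD of buffer-only wells, on both duplicate plates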
# HEK293 MPD ctr-2: checks TRPC6 modulator effects in parental HEK293 cells | shares compounds with TRPC6 inh | membrane potential dye fluorescence | membrane potential signal change, % at 10 µM | 2,400 compounds, 51% hits;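 active = membrane potential signal moves up or down beyond 5 SD from buffer-only wells, on both duplicate plates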
# HEK293 MPD ctr 2-2: parental HEK293 nonspecific activity of TRPC6 modulators, second screen | inhibition, % at 10 µM | membrane potential dye fluorescence; after compound, maximal acetylcholine stimulation | 2,400 compounds, 14% hits | shares compounds with TRPC6 inh;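 active = membrane potential signal drops by more than 5 SD from the mean control signal, in both duplicate plates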;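 note: plate controls were acetylcholine ECmax control wells for no effect and buffer only wells for full effect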
# TRPC4 ctr mod: tests whether TRPC6 modulators also affect mouse TRPC4 | 2,400 compounds, 69% hits | shares compounds with TRPC6 inh | HEK293 TRPC4/mu-opioid, membrane potential fluorescence | percent change from control (negative = decrease, positive = increase), % at 10 µM | AID 488927;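 active = membrane potential signal moved up or down beyond 5 SD of buffer control wells, in both duplicate plates, actives on both sides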;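 note: plate controls were assay buffer wells for no effect and DAMGO maximal-effect wells for full effect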
# TRPC4/MOR inh 2: second check of whether TRPC6 modulators also affect mouse TRPC4. shares compounds with TRPC6 inh. HEK293 TRPC4/mu-opioid, membrane potential dye fluorescence; stimulated with maximal-effect DAMGO. inhibition, % at 10 µM. 2,400 compounds, 55% hits. AID 488928;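 active = drop in membrane potential signal beyond 5 SD of the control wells in both duplicate plates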;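 note: TRPC4 counter screen for TRPC6 hits run under conditions tuned for TRPC6 not TRPC4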
# TRPC6 inh conf: mouse TRPC6 inhibitor confirmation | HEK293-TRPC6, membrane potential dye, ACh-evoked depolarization | 3,300 compounds, 43% hits | shares compounds with TRPC6 inh | AID 488960 | inhibition, % at 10 µM;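 active = fluorescence ratio falls more than 5 SD below the full-stimulation control mean, in both duplicate runs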;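 note: integrated fluorescence ratio of peak minus minimum over baseline after agonist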
# TRPC6 act conf: confirmation of mouse TRPC6 activators. activation, % at 10 µM. shares compounds with TRPC6 inh. HEK293-TRPC6 membrane potential dye fluorescence, FDSS. 2,800 compounds, 11% hits;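 active = ratio signal rise beyond 5 SD above unstimulated control wells' mean, seen in both duplicate runs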;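 note: plate controls were buffer EC0 wells for no effect and acetylcholine ECmax response for full effect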
# Active calls of the source: *; i = inactive; · = not tested or not shown; + = active, no number.
SMILES,TRPC6 act,TRPC4 block,TRPC4 agonist,TRPC6 inh,TRPC4 potent,HEK293 MPD ctr-2,HEK293 MPD ctr 2-2,TRPC4 ctr mod,TRPC4/MOR inh 2,TRPC6 inh conf,TRPC6 act conf,others
Cc1ccsc1C(=O)C1CCCN(Cc2cccn2-c2ccc(Cl)cn2)C1 (stereo unspecified),i,i,i,-5.95*,i,i,i,i,89.5%*,53.5%*,·,
CC(=O)c1cccc(Nc2cc(C)nc3ccc(C)cc23)c1,i,i,i,-6.6*,i,·,·,·,·,i,i,TRPC4 sel inh 2=66.5%*;TRPC4 spec=-22.1%*;HEK293 MPD ctr 2-1=14.5%*;HEK293 MPD ctr-1=-260.0%*
CCc1ccc(/C=C2/SC(=S)N(CCC(=O)NCCCN3CCOCC3)C2=O)cc1,i,i,i,-5.76*,i,i,i,i,45.0%*,39.0%*,i,
Cc1cccc2sc(N(CCN(C)C)C(=O)C3CCN(S(=O)(=O)c4cccs4)CC3)nc12,i,i,i,i,i,·,·,·,·,·,·,
Cc1ccccc1OCCNC(=O)CSc1ccc(C(F)(F)F)cc1[N+](=O)[O-],i,i,i,i,i,·,·,·,·,·,·,
Cc1cc(Cl)cc(C)c1OCCn1ccnc1,i,i,i,i,i,·,·,·,·,·,·,
Cc1ccc(S(=O)(=O)/N=C2/NC(=O)/C(=C\c3cc(Br)cc(Br)c3O)S2)cc1,71.3*,i,64*,i,34*,+,i,197.5%*,i,i,401.5%*,
O=C(CCCSc1nnc(-c2cccs2)n1CC1CCCO1)c1ccccc1 (stereo unspecified),i,i,i,-5.18*,i,186.5%*,i,33.5%*,i,i,·,
COc1ccc2nc(/N=C(\N)NC(=O)C(C)(C)C)nc(C)c2c1,i,i,i,i,i,·,·,·,·,·,·,
O=C(CC1Nc2cccc3cccc(c23)NC1=O)Nc1ccc(F)cc1 (stereo unspecified),i,i,i,-5.03*,i,i,i,-11.0%*,40.0%*,i,i,
CN(C)c1cc(N/N=C/c2ccccc2C(F)(F)F)nc(N(C)C)n1,i,i,i,-5.07*,i,i,i,i,i,i,i,
O=C(N/N=C/c1cc([N+](=O)[O-])ccc1O)c1cccc(N2CCCC2=O)c1,i,i,i,i,i,·,·,·,·,·,·,
Cc1ccc2nc3c(cc(C(=O)NCCN4CCOCC4)c(=N)n3CCCN3CCOCC3)c(=O)n2c1,i,i,i,-7.48*,i,·,·,·,·,82.6%*,·,TRPC4 sel inh 2=72.0%*;TRPC4 spec=i;HEK293 MPD ctr 2-1=-173.5%*;HEK293 MPD ctr-1=i
